Measured values gathered from unrelated publications.
Protocols differ between the studies behind these lines.
Target: Histamine H1 receptor (HRH1, Homo sapiens, UniProt P35367)

Structure (SMILES) | assay | conditions | endpoint | value
CN(C)CCOC1c2ccccc2CCc2ccccc21 | binding | – | kon | 1.1e+06 M⁻¹ s⁻¹
C[C@H](NC(=O)Nc1cc2[nH]ncc2c(CO)n1)c1ccccn1 | cell-free assay | 10 µM | inhibition | 4.18%
CCCNc1nc2ccccc2n1Cc1ccc(Cl)cc1 | ligand displacement | 10 µM | inhibition | 97.8%
CN1CCN(CCCOc2ccc(=O)n(-c3ccc(Cl)c(Cl)c3)n2)CC1 | ligand displacement | 1 µM | inhibition | 40.7%
CN(C)CCOC1c2ccccc2C=Cc2ccccc21 | binding | – | kon | 833000 M⁻¹ s⁻¹
Ic1cccc2cnccc12 | ligand displacement, radioligand | 10 µM | inhibition | 0%
COc1ccc(-n2nc(OCCCN3CCCCC3)ccc2=O)cc1 | ligand displacement | 1 µM | inhibition | 16.7%
Oc1cccc(Nc2nc(-c3ccc(F)cc3F)cs2)c1 | cell-free assay | 10 µM | inhibition | -19.9%
N#Cc1cc(Cn2c(N3CCCC3)nc3ccccc32)ccc1F | ligand displacement | 10 µM | inhibition | 73%
O=C(c1ccc(F)cc1)N(Cc1ccccc1)C1CCCCC1 | cell-free assay | 10 µM | inhibition | 23%
CN1CCN(C2c3ccccc3CCc3ccccc32)CC1 | binding | – | koff | 0.002 s⁻¹
CCN(Cc1ccccc1C(F)(F)F)C(=O)C1CCN(S(=O)(=O)c2ccc3[nH]ncc3c2)CC1 | ligand displacement, radioligand | 10 µM | inhibition | 26%
O=C1N=C(N2CCCCN2)S/C1=C\c1ccc(F)cc1O | ligand displacement, radioligand | 10 µM | inhibition | < 10%
CN1CCC(=C2c3ccccc3CCc3cccnc32)CC1 | binding | – | koff | 0.000147 s⁻¹
CCN(CC)c1ccc(C2Nc3ccc(C(=O)c4ccccc4)cc3NC3=C2C(=O)CC(C)(C)C3)cc1 (centres unmarked) | ligand displacement, radioligand | 10 µM | inhibition | 40%
CN1CCC(C2c3ccccc3C=Cc3ccccc32)CC1 | binding | – | koff | 0.00035 s⁻¹
CC(C)(C)OC(=O)N1CCCC1CNC1CCC(c2cc(F)ccc2F)(S(=O)(=O)c2ccc(Cl)cc2)CC1 (centres unmarked) | cell-free assay | 10 µM | inhibition | 25.6%
